From ChEMBL document CHEMBL1135681, “Syntheses and structure-activity relationships of nonnatural beta-C-nucleoside 5'-triphosphates bearing an aromatic nucleobase with phenolic hydroxy groups: inhibitory activities against DNA polymerases” (J Med Chem, 2002) come the findings set out here.

Molecules are shown by their SMILES.

Assay [1] addresses Pyrobest DNA polymerase (Pyrococcus sp.). The assay can be described thus: Inhibitory activity against Pyrobest DNA polymerase.
For assay [2], the target named is Nucleic Acid. Nature of the assay: Inhibitory activity against Z-Taq DNA polymerase. Format: nucleic-acid assay, Thermus aquaticus. An outline of the steps: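 Z-Taq amplification in 1× Z-Taq buffer, 3 mM Mg2+, 0.2 mM each dNTP, with various nonnatural triphosphate concentrations. Cycling: 95 °C 5 min; 25 cycles of 95 °C 30 s, 50 °C 30 s, 72 °C 30 s; final 72 °C 5 min. Phosphorimager quantitation of product bands; IC50 as 50% inhibition concentration; mean of two independent experiments.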

Assay [3] addresses Nucleic Acid. Nature of the assay: Inhibitory activity against LA-Taq DNA polymerase. The format is nucleic-acid assay, Thermus aquaticus. The method in brief: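 LA-Taq PCR in 1× LA-Taq buffer with 2.5 mM Mg2+ and 0.2 mM each dNTP, plus graded levels of nonnatural triphosphate. Cycling: 95 °C 5 min; 30 cycles of 95 °C 30 s, 50 °C 30 s, 72 °C 60 s; final 72 °C 5 min. Amplified bands measured by phosphorimager; concentration for 50% inhibition determined; two independent experiments averaged.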

Assay [4] concerns the target Nucleic Acid. The assay can be described thus: Inhibitory activity against Pfu DNA polymerase. Format: nucleic-acid assay, Pyrococcus furiosus. The method in brief: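 Native Pfu polymerase (Pyrococcus furiosus) in native Pfu buffer, 2 mM Mg2+, 0.2 mM each dNTP, with various concentrations of nonnatural triphosphate. Cycling: 95 °C 5 min; 30 cycles of 95 °C 30 s, 50 °C 30 s, 72 °C 60 s; final 72 °C 5 min. PCR bands quantified by phosphorimager; IC50 at 50% inhibition; average of two independent runs.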

Assay [5] can be described thus: Inhibitory activity against Ex Taq DNA polymerase. Format: nucleic-acid assay, Thermus aquaticus. An outline of the steps: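 PCR inhibition assay in 1× Ex Taq buffer, 2 mM Mg2+, 0.2 mM each dNTP, with various concentrations of nonnatural triphosphate added. Cycling: 95 °C 5 min; 30 cycles of 95 °C 30 s, 50 °C 30 s, 72 °C 60 s; final 72 °C 5 min. Product bands quantified by phosphorimager; IC50 taken as concentration giving 50% inhibition of amplification; mean of two independent experiments.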

`O=P(O)(O)OP(=O)(O)OP(=O)(O)OCC1O[C@@H](c2ccccc2O)CC1O` (stereo not given in full): the IC50 in assay [1] was determined as 1400 µM; against Nucleic Acid [2], 3100 µM; on Nucleic Acid [3] it was 2400 µM; on Nucleic Acid [4], 800 µM; in assay [5] it was 1700 µM.

In the case of `O=P(O)(O)OP(=O)(O)OP(=O)(O)OCC1O[C@@H](c2ccccc2)CC1O` (stereo not given in full), the IC50 (in assay [1]; on Nucleic Acid [2]; against Nucleic Acid [3]; against Nucleic Acid [4]; in assay [5]) was greater than 16000 µM in each case.

On to `O=P(O)(O)OP(=O)(O)OP(=O)(O)OCC1O[C@@H](c2ccc(O)c(O)c2)CC1O` (stereo not given in full), for which the IC50 was found to be 500 µM in assay [1]; 300 µM against Nucleic Acid [2]; 700 µM at Nucleic Acid [3]; 200 µM on Nucleic Acid [4]; 30 µM in assay [5].

`O=P(O)(O)OP(=O)(O)OP(=O)(O)OCC1O[C@@H](c2cccc(O)c2)CC1O` (stereo not given in full): the IC50 in assay [1] stood at 2700 µM; on Nucleic Acid [2] it was 6200 µM; against Nucleic Acid [3], 3100 µM; at Nucleic Acid [4] it was 900 µM; in assay [5], 1900 µM.

Turning to `O=P(O)(O)OP(=O)(O)OP(=O)(O)OCC1O[C@@H](c2ccc(O)cc2)CC1O` (stereo not given in full), the IC50 in assay [1] was 1500 µM; at Nucleic Acid [2], 3700 µM; on Nucleic Acid [3] it was 3700 µM; against Nucleic Acid [4], 900 µM; in assay [5], 1600 µM.
